Source: ChEMBL document CHEMBL1141797, “Norsesquiterpenes from the brown alga Dictyopteris divaricata” (J Nat Prod, 2005)

Tests used:
Format in all cases: functional, cell-based
A549 = assay: Cytotoxicity against human A549 cells by MTT method
Procedure, shortened: (§1)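 MTT colorimetric read-out of cell viability, expressed as IC50 in µg/mL. Human tumour lines by origin: A549 lung adenocarcinoma, BGC-823 stomach cancer, MCF-7 breast cancer, Bel7402 hepatoma, HCT-8 colon cancer.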

BGC-823 = assay: Cytotoxicity against human BGC823 cells by MTT method; procedure, shortened: as §1
MCF7 = assay: Cytotoxicity against human MCF7 cells by MTT method; procedure, shortened: as §1
Bel-7402 = assay: Cytotoxicity against human Bel7402 cells by MTT method; procedure, shortened: as §1
HCT-8 = assay: Cytotoxicity against human HCT8 cells by MTT method; procedure, shortened: as §1

Measured: IC50

CC(C)[C@@H]1CC[C@@H](C)[C@]2(O)CC(=O)C=C12
> 10 µg/mL: all assays above

CC(C)[C@@H]1CC[C@@H](C)[C@]2(O)CCC(=O)C=C12
> 10 µg/mL: all assays above

CC(C)[C@@H]1CC[C@@H](C)[C@@]2(O)CC(=O)C=C12
> 10 µg/mL: all assays above

CC(C)[C@H]1CC[C@H](C)C2=CC(=O)C[C@@]21O
> 10 µg/mL: all assays above
